Only some compounds are listed: those with a hit (about 2.3% of all), similar ones and a draw of the others.
TRPC6 act: mouse TRPC6 channel activation; HEK293-TRPC6 membrane potential dye fluorescence; hits give high values; B-score at 10 µM; hit rate 0.13% among 310,000;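 active = B-score of the integrated fluorescence ratio above library mean plus 3 SD, and starting fluorescence ratio within library mean plus 5 SD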;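 also: higher score means more depolarization so channel activation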
TRPC6 inh: inhibitors of mouse TRPC6 channel; Q61143; HEK293-TRPC6, membrane potential dye, ACh-evoked depolarization; hits give low values; B-score at 10 µM; hit rate 1.1% among 310,000; AID 2553;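 active = B-score under library mean minus 3 SD, initial fluorescence not abnormally high, positive integrated signal ratio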;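 also: B-score derived from integrated fluorescence ratio over the kinetic read; more negative B-score means stronger inhibition of depolarization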
TRPC4 inh: TRPC4 (mouse) channel inhibition. HEK293 TRPC4beta/mu-opioid, DAMGO-evoked Fluo4 calcium flux; hits give low values. hit rate 0.39% among 300,000. B-score at 10 µM. Q9QUQ5;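 active = B-score over 3 SD under the library average, no early fluorescence shift, positive overall ratio signal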
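Material: HEK293 cells with stable TRPC4beta plus mu-opioid receptor expression; probe or stimulus: DAMGO in two steps, submaximal then maximal; technique: Fluo4 calcium fluorescence by kinetic imaging, 5 s 1 Hz baseline; measure: integrated fluorescence ratio relative to baseline, converted to per-well B score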
TRPC4 act: activators of mouse TRPC4 channel; Q9QUQ5; HEK293 TRPC4beta/mu-opioid, Fluo4 calcium fluorescence; hits give high values; B-score at 10 µM; hit rate 0.49% among 310,000; AID 2237;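 active = B-score above 5 SD of library B-scores, and initial fluorescence ratio not above library mean plus 5 SD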;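 also: positive B-score marks a calcium rise read as TRPC4 activation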
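Material: HEK293 stable line with TRPC4beta plus mu-opioid receptor; technique: Fluo4 calcium-sensitive dye fluorescence, kinetic, 1 Hz baseline; timing: Fluo4 dye loading 45 min at room temperature, 110 s recording; controls: assay buffer as low control, maximal DAMGO as high control; read-out: integrated baseline-normalised fluorescence ratio, converted to per-well B score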
TRPC4 PAM: TRPC4 (mouse) allosteric potentiation | B-score at 10 µM | hit rate 0.42% among 310,000 | Q9QUQ5 | HEK293 TRPC4beta/mu-opioid, DAMGO EC20, Fluo-4 Ca2+ flux; hits give high values;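 active = B-score of calcium response area above 5 SD of library B-scores, with initial fluorescence ratio within 5 SD of library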;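 also: B-score of integrated fluorescence ratio over time as area under calcium response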
An asterisk follows results filed as active.

`CCN1CCCC1CNC(=O)c1csc2c1CCCC2` (stereo not given) gave TRPC6 act inactive, TRPC6 inh inactive, TRPC4 inh inactive, TRPC4 act 79* and TRPC4 PAM inactive.
`COCC(C)NS(=O)(=O)c1ccc(NC(=O)c2ccccn2)cc1` (stereo not given) gave TRPC6 act inactive, TRPC6 inh inactive, TRPC4 inh inactive, TRPC4 act inactive and TRPC4 PAM inactive.
COc1ccc(-c2ccc(CNCc3ccccn3)o2)cc1Cl was read as TRPC6 act inactive, TRPC6 inh inactive, TRPC4 inh -8*, TRPC4 act inactive and TRPC4 PAM inactive.
For Cc1cccc(N(CC(=O)N2CCc3ccccc3C2)S(C)(=O)=O)c1C the results were TRPC6 act inactive, TRPC6 inh inactive, TRPC4 inh inactive, TRPC4 act inactive and TRPC4 PAM inactive.
For Cc1ccc(NC(=O)c2cccs2)cc1 the results were TRPC6 act inactive, TRPC6 inh inactive, TRPC4 inh -6*, TRPC4 act 77* and TRPC4 PAM inactive.
Cc1ccc(-n2cc(CNCCc3ncc(C)[nH]3)c(-c3ccc(F)cc3)n2)cc1 was read as TRPC6 act inactive, TRPC6 inh inactive, TRPC4 inh inactive, TRPC4 act 133* and TRPC4 PAM inactive.
`COc1ccc(Cl)cc1NC(=O)CCN1CCN(Cc2ccccc2)CC1` gave TRPC6 act inactive, TRPC6 inh inactive, TRPC4 inh inactive, TRPC4 act inactive and TRPC4 PAM inactive.
Cc1cc(OCC(=O)N(C(C)C)C(C)C)cc(C)c1Br was read as TRPC6 act inactive, TRPC6 inh inactive, TRPC4 inh inactive, TRPC4 act inactive and TRPC4 PAM 38*.
For CC1CCCN(CCCNS(=O)(=O)c2cc(Br)cc3c2N(C(=O)C2CC2)CC3)C1 (stereo not given) the results were TRPC6 act inactive, TRPC6 inh inactive, TRPC4 inh inactive, TRPC4 act 73* and TRPC4 PAM inactive.
`COC(=O)c1ccc(CSc2nc3ccccc3c(=O)n2CC(C)C)o1` gave TRPC6 act inactive, TRPC6 inh inactive, TRPC4 inh -7*, TRPC4 act inactive and TRPC4 PAM inactive.
`CCCCCCCn1c2c(c(=N)c3c1CCC3)CCCC2` gave TRPC6 act inactive, TRPC6 inh -6*, TRPC4 inh inactive, TRPC4 act inactive and TRPC4 PAM inactive.
Screening CCOC(=O)c1c(S(=O)(=O)NCC(=O)N2CCN(c3ccc(OC)cc3)CC2)c(C)n(C)c1C returned TRPC6 act inactive, TRPC6 inh inactive, TRPC4 inh inactive, TRPC4 act inactive and TRPC4 PAM inactive.
For CC(=O)Nc1c(-c2ccccc2)nc2ccc(Cl)cn12 the results were TRPC6 act inactive, TRPC6 inh inactive, TRPC4 inh inactive, TRPC4 act inactive and TRPC4 PAM inactive.
Cc1ccc(CSCCNC(=O)CSc2ccccc2)cc1 was read as TRPC6 act inactive, TRPC6 inh inactive, TRPC4 inh inactive, TRPC4 act inactive and TRPC4 PAM inactive.
For CNC[C@H](Cc1ccccc1)NC[C@@H](Cc1cccc2ccccc12)NCCc1ccc(C)cc1 the results were TRPC6 act inactive, TRPC6 inh inactive, TRPC4 inh inactive, TRPC4 act 173* and TRPC4 PAM inactive.
For Cc1cc(C)n(CC(=O)N2CCCC(C(=O)c3cccc(OC(C)C)c3)C2)n1 (stereo not given) the results were TRPC6 act inactive, TRPC6 inh inactive, TRPC4 inh inactive, TRPC4 act inactive and TRPC4 PAM inactive.
Screening COc1ccc(C2=NOC3(CC(=O)N(c4ccc(F)cc4)C3=O)C2)cc1 (stereo not given) returned TRPC6 act inactive, TRPC6 inh inactive, TRPC4 inh inactive, TRPC4 act inactive and TRPC4 PAM inactive.
`CCOc1ccc(S(=O)(=O)NC2CCCC2)cc1` gave TRPC6 act inactive, TRPC6 inh inactive, TRPC4 inh inactive, TRPC4 act inactive and TRPC4 PAM inactive.
For CCCc1nc(SC2CCCC2)c2c(=O)n(C)c(=O)n(C)c2n1 the results were TRPC6 act inactive, TRPC6 inh inactive, TRPC4 inh -5*, TRPC4 act inactive and TRPC4 PAM inactive.

Screening data (PubChem BioAssay)
